These results are taken from publication PMC3249179 (European Journal of Clinical Pharmacology, 2011).

The format of data set [1] is in vivo, healthy Japanese male volunteers. The following applies: for AUC ratio (period II/period I) / CL/F ratio (period II/period I) / Cmax ratio (period II/period I) / t1/2,z ratio (period II/period I) / tmax difference (period II − period I): APZ + FLV vs APZ alone; for AUC ratio (period II/period I) / CL/F ratio (period II/period I) / Cmax ratio (period II/period I) / t1/2,z ratio (period II/period I): geometric mean ratio; for tmax difference (period II − period I): mean difference. In short, it runs like this:
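Healthy Japanese men aged 20–40 y (BMI 18.5–25.0), CYP2D6-genotyped from blood DNA; 7 per genotype randomly selected. Period I: 3 mg APZ tablet orally, fasting; 34-day washout. Fluvoxamine pretreatment 6 days, then APZ given at SSRI steady state, fluvoxamine continued 14 days. Heparinized plasma sampled predose to 336 h, stored −20°C; APZ and DAPZ by LC-MS/MS. Mean ± SD; per-subject period II/I GMR.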

Data set [2] deals with CYP2D6. Kind of data set: Calculation of the contribution of CYP2D6 to APZ metabolism. Further details: species or system healthy Japanese male volunteers. Conditions: before CYP inhibition.
For data set [3] the following is noted: APZ 3 mg with CYP3A4 inhibitor itraconazole 100 mg; Japanese EM subjects; cited from earlier work.
Data set [4] is classed as in vivo, healthy Japanese male volunteers. The following applies: for AUC ratio (period II/period I) / CL/F ratio (period II/period I) / Cmax ratio (period II/period I) / t1/2,z ratio (period II/period I) / tmax difference (period II − period I): APZ + PRX vs APZ alone; for AUC ratio (period II/period I) / CL/F ratio (period II/period I) / Cmax ratio (period II/period I) / t1/2,z ratio (period II/period I): geometric mean ratio; for tmax difference (period II − period I): mean difference.

For data set [5] the following is noted: cited from earlier work.
In data set [6] the test system is CYP3A4. The arrangement: species or system healthy Japanese male volunteers. Conditions: FLV 100 mg/day, calculated from APZ CL/F.
Data set [7] deals with CYP2D6. The following applies: coadministration of FLV (100 mg q.d.); cited from earlier work.
Data set [8] relates to CYP3A4. The following applies: coadministration of FLV (100 mg q.d.); cited from earlier work.
For data set [9] the following is noted: clinical doses of PRX (20–30 mg q.d.); cited from earlier work.
Where [10] appears, read: CYP2D6 EM, APZ + FLV 100 mg/day (period II), single oral 3 mg APZ, mean ± SD.
[11] abbreviates: CYP2D6 EM, APZ alone (period I), FLV group, single oral 3 mg APZ, mean ± SD.
Where [12] appears, read: CYP2D6 IM, APZ + FLV 100 mg/day (period II), single oral 3 mg APZ, mean ± SD.
The mark [13] stands for this setting: CYP2D6 IM, APZ alone (period I), FLV group, single oral 3 mg APZ, mean ± SD.
The mark [14] stands for this setting: male, human, plasma, oral, 3 mg.
Setting [15] is: CYP2D6 EM, APZ + PRX 20 mg/day (period II), single oral 3 mg APZ, mean ± SD.
Where [16] appears, read: CYP2D6 EM, APZ alone (period I), PRX group, single oral 3 mg APZ, mean ± SD.
[17] abbreviates: CYP2D6 IM, APZ + PRX 20 mg/day (period II), single oral 3 mg APZ, mean ± SD.
[18] abbreviates: CYP2D6 IM, APZ alone (period I), PRX group, single oral 3 mg APZ, mean ± SD.

Where two headings read alike, the source gives them in different places. Marks after values point to notes of the source that are not given here.

In general, CL/F refers to the apparent clearance, not corrected for the fraction that reaches the circulation. The AUC is the area under the concentration-time curve, a measure of exposure. A low value points to less exposure. By Cmax is commonly meant the highest concentration seen after dosing. The term half-life denotes how long it takes for the measured level to halve. Lower therefore signals fast loss. As for `O=C1CCc2ccc(OCCCCN3CCN(c4cccc(Cl)c4Cl)CC3)cc2N1` [Aripiprazole, aripiprazole], the CL/F in data set [1] (setting [10]) is reported as 2.03 ± 0.46 L/h; in data set [1] (setting [11]) it was 3.30 ± 0.59 L/h; in [1] (setting [12]), 1.26 ± 0.35 L/h; in data set [1] (setting [13]), 2.10 ± 0.69 L/h; in data set [4] (setting [15]) it was 2.22 ± 0.31 L/h; in data set [4] (setting [16]) it was 5.42 ± 1.25 L/h. In addition, the CL/F is listed as 1.78 ± 0.20 L/h in data set [4] (setting [17]) and 2.32 ± 0.33 L/h in data set [4] (setting [18]). Moreover, the “AUC ratio (period II/period I)” value is 1.63^a in [1] (CYP2D6 EM), 1.65^a in data set [1] (CYP2D6 IM), 2.40^a in [4] (CYP2D6 EM) and 1.30^a in data set [4] (CYP2D6 IM). The “CL/F ratio (period II/period I)” value is 0.61^a in data set [1] (CYP2D6 EM), 0.60^a in [1] (CYP2D6 IM), 0.42^a in data set [4] (CYP2D6 EM) and 0.77^a in [4] (CYP2D6 IM). In addition, the “Cmax ratio (period II/period I)” value in [1] (CYP2D6 EM) is listed as 1.39^a; in data set [1] (CYP2D6 IM) it was 1.27^a; in [4] (CYP2D6 EM), 1.39^a; in data set [4] (CYP2D6 IM) it was 1.27^a. Besides, the “t1/2,z ratio (period II/period I)” value in [1] (CYP2D6 EM) is 1.44^a; in data set [1] (CYP2D6 IM) it was 1.49^a; in [4] (CYP2D6 EM), 1.83^a; in data set [4] (CYP2D6 IM) it was 1.21^a. For the same compound, the “decrease in CL/F by coadministration of fluvoxamine” value came out at 39% in data set [1] (CYP2D6 EMs) and 40% in data set [1] (CYP2D6 IMs). In [1] (CYP2D6 IM), the “tmax difference (period II − period I)” value is 0.00^b h. Moreover, in [1] (both the IM and EM subjects), the “decrease in CL/F in period II (FLV) compared with period I” value is given as “approximately 40%”. In addition, the AUC was determined as 1540 ng·h/mL in [1] (setting [14]); 935 ± 173 ng·h/mL in data set [1] (male, human, plasma, po, 3 mg); 1320 ng·h/mL in data set [4] (setting [14]); 582 ± 150 ng·h/mL in [4] (male, human, plasma, po, 3 mg). In addition, the Cmax was determined as 15.3 ± 3.4 ng/mL in [1] (setting [14]); 14.7 ± 2.9 ng/mL in [1] (male, human, plasma, po, 3 mg); 14.5 ± 3.4 ng/mL in data set [4] (setting [14]); 12.6 ± 2.6 ng/mL in data set [4] (male, human, plasma, po, 3 mg). Moreover, the half-life in data set [1] (setting [14]) is 105 ± 6.8 h; in [4] (setting [14]), 107 ± 18.9 h; in data set [4] (male, human, plasma, po, 3 mg), 60.7 ± 9.2 h. In addition, the tmax in data set [1] (male, human, plasma, oral, 3 mg, tmax, CYP2D6 IM, APZ alone (period I), FLV group, single oral 3 mg APZ, mean ± SD) was 3 ± 1.8 h; in [4] (male, human, plasma, oral, 3 mg, tmax, CYP2D6 IM, APZ alone (period I), PRX group, single oral 3 mg APZ, mean ± SD), 3.3 ± 1.6 h; in [4] (male, human, plasma, oral, tmax, coadministration of APZ with PRX in period II), ~2 h. Also, the “percent contribution of CYP2D6 to total CL/F (metabolic activity) of APZ” value in the data set with CYP2D6 [2] (CYP2D6 EM, FLV coadministration group) was 40%; in the data set on CYP2D6 [2] (CYP2D6 EM, PRX coadministration group) it was 62%; in the data set on CYP2D6 [2] (CYP2D6 IM, FLV coadministration group), 18%; with CYP2D6 [2] (CYP2D6 IM, PRX coadministration group), 24%. The “decrease in CL/F” value in data set [3] is given as 27%. In addition, the “decrease in CL/F by coadministration of PRX” value in [4] (CYP2D6 EM subjects) is given as 58%; in data set [4] (CYP2D6 IM subjects) it was 23%. The “increase in Cmax by coadministration of PRX” value in data set [4] (CYP2D6 EM subjects) is 39%. Further, the “interindividual variability in CL/F” value in data set [4] (EM subjects of PRX group, APZ alone) turned out to be 23 % CV; in [4] (EM subjects, coadministration of PRX), 14 % CV; in data set [4] (IM subjects of PRX group, APZ alone), 14 % CV.

Take `O=c1ccc2ccc(OCCCCN3CCN(c4cccc(Cl)c4Cl)CC3)cc2[nH]1` [Dehydroaripiprazole, dehydroaripiprazole]: in data set [5], the “excretion in urine and feces” value is listed as “almost no”. Moreover, the Cmax came to 1.6 ± 0.2 ng/mL in data set [1] (setting [10]); 1.3 ± 0.3 ng/mL in data set [1] (setting [11]); 1.2 ± 0.3 ng/mL in data set [1] (setting [12]); 1.2 ± 0.3 ng/mL in data set [1] (setting [13]); 0.9 ± 0.1 ng/mL in [4] (setting [15]); 1.3 ± 0.3 ng/mL in [4] (setting [16]). Further, the Cmax in data set [4] (setting [17]) came out at 0.8 ± 0.1 ng/mL; in [4] (setting [18]), 1.0 ± 0.2 ng/mL. Further, the results for the “t1/2,z” value in data set [1] (setting [10]), in data set [1] (setting [11]) and in [4] (setting [16]) were 227.8 ± 63.2 h, 115.0 ± 39.6 h and 86.1 ± 10.7 h, respectively. Further, the tmax is reported as 72.0 ± 0.0 h in data set [1] (setting [10]); 60.0 ± 13.1 h in data set [1] (setting [11]); 157.7 ± 36.3 h in data set [1] (setting [12]); 120.0 ± 41.6 h in data set [1] (setting [13]); 89.1 ± 38.5 h in data set [4] (setting [15]); 51.4 ± 16.6 h in data set [4] (setting [16]). For the same compound, the tmax in data set [4] (setting [17]) is 133.7 ± 27.2 h; in data set [4] (setting [18]), 103.0 ± 38.7 h. The “AUC ratio (period II/period I)” value is 2.05^a in [1] (CYP2D6 EM), 1.21 in data set [4] (CYP2D6 EM) and 0.89 in [4] (CYP2D6 IM). The “Cmax ratio (period II/period I)” value in [1] (CYP2D6 EM) is recorded as 1.23^a; in [1] (CYP2D6 IM), 0.95^a; in [4] (CYP2D6 EM), 0.67; in [4] (CYP2D6 IM) it was 0.88. Besides, the “t1/2,z ratio (period II/period I)” value in [1] (CYP2D6 EM) is on record as 2.00^a; in data set [4] (CYP2D6 EM), 1.91; in [4] (CYP2D6 IM) it was 0.73. Besides, the “tmax difference (period II − period I)” value in [1] (CYP2D6 EM) is recorded as 12.00^b h; in data set [1] (CYP2D6 IM), 37.71^b h; in [4] (CYP2D6 EM), 37.71 h; in data set [4] (CYP2D6 IM), 30.71 h.

For the compound `COCCCC/C(=N\OCCN)c1ccc(C(F)(F)F)cc1` [FLV, fluvoxamine], the “percent inhibition of CYP3A4 by coadministration of FLV” value in the data set on CYP3A4 [6] (CYP2D6 EM subjects) is 64%; in the data set on CYP3A4 [6] (CYP2D6 IM subjects) it was 48%. Further, in the data set on CYP2D6 [7], the “effect on the PK of desipramine and metoprolol (CYP2D6 substrates)” value is “without significantly affecting”. In addition, the “increase in blood concentration of CYP3A4 substrates” value in the data set with CYP3A4 [8] is listed as “several-fold”.

For the compound `Fc1ccc([C@@H]2CCNC[C@H]2COc2ccc3c(c2)OCO3)cc1` [PRX, paroxetine], the steady-state blood concentrations in data set [9] is 35 to 43 ng/mL.
